Measured values as given in ChEMBL document CHEMBL3407413, “Repositioning proton pump inhibitors as anticancer drugs by targeting the thioesterase domain of human fatty acid synthase” (J Med Chem, 2015).
The source made the active and inactive calls. No cut-off for these calls is given here.

Legend:
BXPC-3 [1] = experiment: Effect of survival of human BxPC3 cells at 3.75 uM by MTT assay; assay type: functional, cell-based
Method in brief: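 BxPC-3 pancreatic cancer cells given the supplement alone; growth read by MTT assay against a DMSO control; n = 3.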

BXPC-3 [2] = experiment: Effect of FASN expression of human BxPC3 cells at 3.75 uM by Western blot analysis; assay type: functional, cell-based
Method in brief: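 BxPC-3 pancreatic cancer cells given the supplement; FASN protein read by Western blot, with actin as the loading control.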

Fatty acid synthase [3] = molecular target: T1, Fatty acid synthase (Homo sapiens, UniProt P49327); experiment: Inhibition of purified recombinant FASN TE activity (unknown origin) using 4-MUH as substrate preincubated for 30 mins before substrate addition measured after 1 hr by fluorescence assay
PANC-1 [4] = experiment: Inhibition of survival of human PANC1 cells after 10 to 14 days by crystal violet staining-based colony formation assay; assay type: functional, cell-based
Method in brief: (§1)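 Cells seeded at 100/well (PANC-1, including stable vector- or wild-type FASN-transfected lines) or 200/well (BxPC-3) and grown 24 h. Then cultured continuously with PPIs or DMSO vehicle for 10–14 days, stained with crystal violet and colonies counted manually. Three independent experiments.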

PANC-1 [5] = experiment: Induction of apoptosis in human PANC1 cells assessed as cytoplasmic histone-associated DNA fragments after 72 hrs by ELISA method; assay type: functional, cell-based
BXPC-3 [6] = experiment: Induction of apoptosis in human BxPC3 cells assessed as PARP1 cleavage after 24 hrs by Western blot analysis; assay type: functional, cell-based
Method in brief: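 Harvested and analysed by Western blot with an antibody specific to cleaved PARP-1; actin as loading control.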

BXPC-3 [7] = experiment: Effect on pH homeostasis in human BxPC3 cells assessed as change in intracellular pH at 12.5 to 100 uM after 72 hrs by pHrodo red dye-based fluorescence assay; assay type: functional, cell-based
Method in brief: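 Loaded with pHrodo red intracellular pH dye and fluorescence read in-well. Fluorescence converted to pH using a calibration kit standard curve (fluorescence vs pH). Three independent experiments.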

BXPC-3 [8] = experiment: Effect on pH homeostasis in human BxPC3 cells assessed as change in extracellular pH at 100 uM after 72 hrs by pH metry; assay type: functional, cell-based
Method in brief: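 Culture medium was collected, cleared of cell debris by centrifugation, and measured with a pH meter.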

PANC-1 [9] = experiment: Effect on FASN expression in human PANC1 cells at 12.5 to 200 uM after 30 mins by Western blot analysis; assay type: functional, cell-based
BXPC-3 [10] = experiment: Cytotoxicity against human BxPC3 cells by MTT assay in presence of 3.75 uM palmitate; assay type: functional, cell-based
BXPC-3 [11] = experiment: Induction of apoptosis in human BxPC3 cells in presence of 3.75 uM palmitate; assay type: functional, cell-based
PANC-1 [12] = experiment: Inhibition of survival of wild-type FASN overexpressing human PANC1 cells after 10 to 14 days by crystal violet staining-based colony formation assay; assay type: functional, cell-based; method in brief: as §1
PANC-1 [13] = experiment: Inhibition of survival of vector-transfected human PANC1 cells after 10 to 14 days by crystal violet staining-based colony formation assay; assay type: functional, cell-based; method in brief: as §1
Fatty acid synthase [14] = molecular target: T1, Fatty acid synthase
Fatty acid synthase [15] = molecular target: T1, Fatty acid synthase; remark: listed apart in the source

T1 sequence (P49327 whole entry): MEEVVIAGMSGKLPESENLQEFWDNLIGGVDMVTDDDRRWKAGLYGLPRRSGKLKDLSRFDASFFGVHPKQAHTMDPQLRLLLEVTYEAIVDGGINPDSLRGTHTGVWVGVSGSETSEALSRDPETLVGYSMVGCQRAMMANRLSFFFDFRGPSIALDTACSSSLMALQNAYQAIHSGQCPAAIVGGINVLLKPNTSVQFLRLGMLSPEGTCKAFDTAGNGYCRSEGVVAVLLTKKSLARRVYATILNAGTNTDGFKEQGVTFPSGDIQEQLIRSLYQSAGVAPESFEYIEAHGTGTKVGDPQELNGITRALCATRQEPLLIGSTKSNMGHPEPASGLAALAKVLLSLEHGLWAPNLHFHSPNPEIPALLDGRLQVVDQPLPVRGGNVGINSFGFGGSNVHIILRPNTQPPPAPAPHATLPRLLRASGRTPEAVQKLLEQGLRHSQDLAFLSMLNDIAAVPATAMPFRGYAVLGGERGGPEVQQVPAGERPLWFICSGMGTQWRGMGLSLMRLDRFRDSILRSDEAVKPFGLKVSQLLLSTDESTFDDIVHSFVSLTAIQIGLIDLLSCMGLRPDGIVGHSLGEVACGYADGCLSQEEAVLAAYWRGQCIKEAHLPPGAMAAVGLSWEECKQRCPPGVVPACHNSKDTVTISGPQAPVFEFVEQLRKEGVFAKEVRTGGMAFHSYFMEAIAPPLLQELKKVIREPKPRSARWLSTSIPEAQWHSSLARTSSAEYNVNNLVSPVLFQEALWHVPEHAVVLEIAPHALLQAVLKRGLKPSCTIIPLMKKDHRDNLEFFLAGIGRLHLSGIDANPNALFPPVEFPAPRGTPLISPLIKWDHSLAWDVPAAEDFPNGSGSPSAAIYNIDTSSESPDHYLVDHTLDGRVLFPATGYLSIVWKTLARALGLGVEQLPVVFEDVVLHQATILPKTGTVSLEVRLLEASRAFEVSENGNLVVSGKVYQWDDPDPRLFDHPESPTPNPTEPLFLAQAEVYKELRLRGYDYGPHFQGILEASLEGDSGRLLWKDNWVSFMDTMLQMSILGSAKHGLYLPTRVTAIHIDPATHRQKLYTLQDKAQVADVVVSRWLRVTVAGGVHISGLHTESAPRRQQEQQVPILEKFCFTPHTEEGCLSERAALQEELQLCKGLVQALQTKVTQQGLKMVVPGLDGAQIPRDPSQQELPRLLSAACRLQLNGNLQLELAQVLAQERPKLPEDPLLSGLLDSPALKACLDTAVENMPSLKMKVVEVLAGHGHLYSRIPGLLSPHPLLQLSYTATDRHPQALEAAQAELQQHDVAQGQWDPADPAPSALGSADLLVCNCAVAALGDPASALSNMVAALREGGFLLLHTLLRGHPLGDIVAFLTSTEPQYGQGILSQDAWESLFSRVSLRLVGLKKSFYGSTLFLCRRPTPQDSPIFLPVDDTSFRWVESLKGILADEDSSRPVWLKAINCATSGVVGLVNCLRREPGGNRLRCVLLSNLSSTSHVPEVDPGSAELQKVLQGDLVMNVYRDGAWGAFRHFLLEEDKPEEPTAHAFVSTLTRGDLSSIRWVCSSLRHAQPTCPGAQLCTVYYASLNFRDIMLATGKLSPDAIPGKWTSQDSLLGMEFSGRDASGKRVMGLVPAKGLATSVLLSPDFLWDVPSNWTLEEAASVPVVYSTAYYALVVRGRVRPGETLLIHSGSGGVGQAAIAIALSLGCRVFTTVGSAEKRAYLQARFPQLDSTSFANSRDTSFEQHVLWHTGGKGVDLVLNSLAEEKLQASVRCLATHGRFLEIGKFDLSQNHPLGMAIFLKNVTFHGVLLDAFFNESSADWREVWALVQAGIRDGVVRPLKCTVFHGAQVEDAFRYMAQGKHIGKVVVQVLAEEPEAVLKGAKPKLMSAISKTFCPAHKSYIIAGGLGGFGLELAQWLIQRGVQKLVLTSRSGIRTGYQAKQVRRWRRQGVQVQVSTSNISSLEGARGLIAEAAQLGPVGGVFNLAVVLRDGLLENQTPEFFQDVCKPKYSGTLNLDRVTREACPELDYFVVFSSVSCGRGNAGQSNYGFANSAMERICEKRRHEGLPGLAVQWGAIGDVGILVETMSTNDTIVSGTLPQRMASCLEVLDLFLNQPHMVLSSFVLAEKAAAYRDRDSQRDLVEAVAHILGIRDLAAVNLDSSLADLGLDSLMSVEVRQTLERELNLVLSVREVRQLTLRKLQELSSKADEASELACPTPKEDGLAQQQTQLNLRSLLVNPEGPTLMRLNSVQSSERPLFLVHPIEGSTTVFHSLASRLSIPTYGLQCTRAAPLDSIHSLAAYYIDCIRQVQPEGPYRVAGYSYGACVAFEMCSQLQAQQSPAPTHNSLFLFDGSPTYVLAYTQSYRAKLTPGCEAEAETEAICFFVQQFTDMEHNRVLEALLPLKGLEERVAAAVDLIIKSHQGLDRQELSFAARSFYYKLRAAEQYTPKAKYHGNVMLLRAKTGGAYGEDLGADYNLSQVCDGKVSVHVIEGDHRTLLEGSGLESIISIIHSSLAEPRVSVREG

Structure (SMILES)	Activity (BXPC-3 [1])	Activity (BXPC-3 [2])	IC50 (Fatty acid synthase [3]) [µM]	Ki (Fatty acid synthase [3]) [µM]	inhibition (PANC-1 [4])	Activity (PANC-1 [5])	Activity (BXPC-3 [6])	Activity (BXPC-3 [7])	Activity (BXPC-3 [8])	Activity (PANC-1 [9])	Activity (BXPC-3 [10])	Activity (BXPC-3 [11])	inhibition (PANC-1 [12])	inhibition (PANC-1 [13])	IC50 (Fatty acid synthase [14]) [µM]	IC50 (Fatty acid synthase [15]) [µM]
CCCCCCCCCCCCCCCC(=O)O	inactive	inactive														
Cc1c(OCC(F)(F)F)ccnc1C[S+]([O-])c1nc2ccccc2[nH]1 (stereo unspecified) [LANSOPRAZOLE]			46.7	5.3	Dose-dependent effect	Dose-dependent effect	Dose-dependent effect	inactive	inactive	inactive	inactive	inactive	Active	inactive	93	124
